Values after ≈ are worked out from the molar mass of the structure shown.
Columns and labels:
Type in all cases: functional
[1] = tested on: Mycobacterium tuberculosis; test: Antitubercular activity against extensively drug resistant Mycobacterium tuberculosis R506 by microplate Alamar Blue assay
Method in brief: (§1)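 Mycobacterium tuberculosis strains were used: H37Rv, and clinical strains from KwaZulu-Natal (MDR KZN494 and V2475; XDR TF274 and R506). Growth was read by microplate Alamar Blue assay. MIC is the lowest drug concentration giving at least a 90% reduction of the bacterial growth signal. Values are the average of three individual measurements.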

[2] = tested on: Mycobacterium tuberculosis; test: Antitubercular activity against extensively drug resistant Mycobacterium tuberculosis TF274 by microplate Alamar Blue assay; method in brief: as §1
[3] = tested on: Mycobacterium tuberculosis; test: Antitubercular activity against multi drug resistant Mycobacterium tuberculosis KZN494 by microplate Alamar Blue assay; method in brief: as §1
[4] = tested on: Mycobacterium tuberculosis; test: Antitubercular activity against extensively drug resistant Mycobacterium tuberculosis V2475 by microplate Alamar Blue assay

`Cc1cc(C)c2cc(C(=O)NC3CCCCCCC3)[nH]c2c1` gave an MIC90 [1] of 0.0067 µM (≈ 0.002 µg/mL) and an MIC90 [2] of 0.026 µM (≈ 0.00776 µg/mL).
Work on `Cc1cc(C)c2cc(C(=O)NC3CCCCC3)[nH]c2c1` yielded an MIC90 [3] of 3.7 µM (≈ 1 µg/mL), an MIC90 [1] of 0.46 µM (≈ 0.124 µg/mL) and an MIC90 [2] of 0.46 µM (≈ 0.124 µg/mL). The MIC90 [4] was 0.93 µM (≈ 0.251 µg/mL).
`Cc1cc(C)c2cc(C(=O)NC3CCCCCC3)[nH]c2c1` was tested, and the MIC90 [3] was 0.11 µM (≈ 0.0313 µg/mL), the MIC90 [1] was 0.055 µM (≈ 0.0156 µg/mL) and the MIC90 [2] was 0.055 µM (≈ 0.0156 µg/mL). The MIC90 [4] was 0.11 µM (≈ 0.0313 µg/mL).
